# Source: ChEMBL document CHEMBL1165950, “Design and synthesis of new potent anticancer pyrazoles with high FLT3 kinase inhibitory selectivity” (Bioorg Med Chem, 2010)
# Tests used:
# Format in all cases: functional
# NCI-H522 [1] = assay: Cytotoxicity against human NCI-H522 cells assessed as cell growth at 100 nM after 48 hrs by sulforhodamine B assay; settings: NCI-H522, 48 h, read-out: Activity
# Malme-3M [2] = assay: Cytotoxicity against human MALME-3M cells assessed as cell growth at 100 nM after 48 hrs by sulforhodamine B assay; settings: read-out: Activity
# UACC-257 = assay: Cytotoxicity against human UACC257 cells assessed as cell growth at 100 nM after 48 hrs by sulforhodamine B assay; settings: UACC-257, 48 h, read-out: Activity
# MDA-MB-231 = assay: Cytotoxicity against human MDA-MB-231 cells assessed as cell growth at 100 nM after 48 hrs by sulforhodamine B assay; settings: MDA-MB-231, 48 h, read-out: Activity
# HOP-62 [3] = assay: Cytotoxicity against human HOP62 cells assessed as cell growth at 1 uM after 48 hrs by sulforhodamine B assay; settings: HOP-62, 48 h, read-out: Activity
# ACHN [4] = assay: Cytotoxicity against human ACHN cells assessed as cell growth at 10 uM; settings: read-out: Activity
# Outline: (§1)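 Single-dose NCI-60 screen at 10 µM. Cells were grown in RPMI 1640 with 5% FBS and 2 mM L-glutamine, then treated for 48 h at 37 °C. Protein was measured by SRB staining with absorbance at 515 nm. Percentage growth was recorded, and inhibition percentage was calculated as 100 minus growth percentage.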
# K562 = assay: Cytotoxicity against human K562 cells assessed as cell growth at 0.001 uM after 48 hrs by sulforhodamine B assay; settings: K562, 48 h, read-out: Activity
# SF-295 = assay: Cytotoxicity against human SF295 cells assessed as cell growth at 1 uM after 48 hrs by sulforhodamine B assay; settings: SF-295, 48 h, read-out: Activity
# LOX IMVI [5] = assay: Cytotoxicity against human LOXIMVI cells assessed as cell growth at 1 uM after 48 hrs by sulforhodamine B assay; settings: read-out: Activity
# SK-MEL-2 = assay: Cytotoxicity against human SK-MEL-2 cells assessed as cell growth at 1 uM after 48 hrs by sulforhodamine B assay; settings: SK-MEL-2, 48 h, read-out: Activity
# COLO 205 = assay: Cytotoxicity against human COLO205 cells assessed as cell growth at 0.01 uM after 48 hrs by sulforhodamine B assay; settings: COLO 205, 48 h, read-out: Activity
# Outline: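 NCI-60 five-dose screen. Cells were grown in RPMI 1640 with 5% FBS and 2 mM L-glutamine, plated at 5000–40,000 cells/well and preincubated for 24 h. Time-zero plates were TCA-fixed. DMSO-solubilized drug was added at five concentrations (10-fold or ½-log serial dilutions) for 48 h at 37 °C, 5% CO2. Cells were TCA-fixed, stained with 0.4% SRB and read at 515 nm. Percent growth used time-zero, control and test absorbances.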
# SK-MEL-28 = assay: Cytotoxicity against human SK-MEL-28 cells assessed as cell growth at 0.01 uM after 48 hrs by sulforhodamine B assay; settings: SK-MEL-28, 48 h, read-out: Activity
# SN12C = assay: Cytotoxicity against human SN12C cells assessed as cell growth at 0.001 uM after 48 hrs by sulforhodamine B assay; settings: read-out: Activity
# [6] = Growth inhibition of human […] cells after 48 hrs by sulforhodamine B assay; settings: for CC50: read-out: LC50 (the source's name)
# Outline: (§2)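 NCI 60-cell screen, five-dose mode. Cells grown in RPMI 1640 with 5% FBS and 2 mM L-glutamine and plated at 5000-40,000 cells/well according to doubling time. After 24 h preincubation, a Tz plate was TCA-fixed. Five concentrations (10-fold or 1/2 log dilutions) were applied for 48 h at 37 °C. SRB staining read at 515 nm. IC50 taken from [(Ti-Tz)/(C-Tz)]×100 = 50.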
# NCI-H522 [7] = assay: Growth inhibition of human NCI-H522 cells after 48 hrs by sulforhodamine B assay; settings: NCI-H522, 48 h; for CC50: read-out: LC50 (the source's name); outline: as §2
# HCT-15 = assay: Growth inhibition of human HCT15 cells after 48 hrs by sulforhodamine B assay; settings: HCT-15, 48 h; for CC50: read-out: LC50 (the source's name); outline: as §2
# HT-29 = assay: Growth inhibition of human HT-29 cells after 48 hrs by sulforhodamine B assay; settings: HT-29, 48 h; for CC50: read-out: LC50 (the source's name); outline: as §2
# U-251 = assay: Growth inhibition of human U251 cells after 48 hrs by sulforhodamine B assay; settings: U-251, 48 h; for CC50: read-out: LC50 (the source's name); outline: as §2
# Malme-3M [8] = assay: Growth inhibition of human MALME-3M cells after 48 hrs by sulforhodamine B assay; settings: for CC50: read-out: LC50 (the source's name); outline: as §2
# OVCAR-4 [9] = assay: Growth inhibition of human OVCAR4 cells after 48 hrs by sulforhodamine B assay; settings: OVCAR-4, 48 h; for CC50: read-out: LC50 (the source's name); outline: as §2
# ACHN [10] = assay: Growth inhibition of human ACHN cells after 48 hrs by sulforhodamine B assay
# Outline: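 NCI five-dose SRB assay in RPMI 1640 with 5% FBS and 2 mM L-glutamine. Cells were preincubated 24 h, then exposed 48 h at 37 °C to five concentrations (10-fold or half-log serial dilutions from DMSO stocks). TCA fixation, SRB staining, and absorbance at 515 nm followed. IC50 was taken where [(Ti−Tz)/(C−Tz)]×100 = 50, with Tz as time-zero cell density.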
# HOP-62 [11] = assay: Cytotoxicity against human HOP62 cells assessed as cell growth at 10 uM; settings: read-out: Activity; outline: as §1
# [12] = Cytotoxicity against human Hs 578T cells assessed as cell growth at 1 uM after 48 hrs by sulforhodamine B assay; settings: read-out: Activity
# T47D = assay: Cytotoxicity against human T47D cells assessed as cell growth at 1 uM after 48 hrs by sulforhodamine B assay; settings: read-out: Activity
# SF-268 = assay: Cytotoxicity against human SF268 cells assessed as cell growth at 10 uM; settings: read-out: Activity
# Outline: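 NCI-60 screen: cells grown in RPMI 1640 with 5% FBS and 2 mM L-glutamine, plated at 5000–40,000 cells/well according to doubling time, and preincubated 24 h at 37 °C, 5% CO2. The single 10 µM dose (DMSO stock) was added, then incubated 48 h. Cells were TCA-fixed and stained with 0.4% SRB, read at 515 nm, and growth % calculated against time-zero and control plates.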
# LOX IMVI [13] = assay: Cytotoxicity against human LOXIMVI cells assessed as cell growth at 10 uM after 48 hrs by sulforhodamine B assay; settings: read-out: Activity
# OVCAR-4 [14] = assay: Cytotoxicity against human OVCAR4 cells assessed as cell growth at 10 uM after 48 hrs by sulforhodamine B assay; settings: OVCAR-4, 48 h, read-out: Activity
# SK-OV-3 = assay: Cytotoxicity against human SKOV3 cells assessed as cell growth at 10 uM after 48 hrs by sulforhodamine B assay; settings: SK-OV-3, 48 h, read-out: Activity
smiles,measurement,setting,value
COc1cc(C)cc(-c2nn(CC#N)cc2-c2ccc(-c3cccc(C(C)=O)c3)nc2)c1,growth at 0.1 µM,NCI-H522 [1],68%
same,growth at 0.1 µM,Malme-3M [2],66%
same,growth at 0.1 µM,UACC-257,70%
same,growth at 0.1 µM,MDA-MB-231,85%
same,growth at 1 µM,HOP-62 [3],16%
same,growth at 10 µM,ACHN [4],35.4%
same,growth at 0.001 µM,K562,82%
same,growth at 1 µM,SF-295,16%
same,growth at 1 µM,LOX IMVI [5],23%
same,growth at 1 µM,SK-MEL-2,22%
same,growth at 0.01 µM,COLO 205,100%
same,growth at 0.01 µM,SK-MEL-28,93%
same,growth at 0.001 µM,SN12C,92%
same,GI50,[6],3.3 µM
same,TGI,[6],18.6 µM
same,CC50,[6],> 100 µM
same,GI50,NCI-H522 [7],1.64 µM
same,TGI,NCI-H522 [7],6.72 µM
same,CC50,NCI-H522 [7],> 100 µM
same,GI50,HCT-15,2.14 µM
same,TGI,HCT-15,> 100 µM
same,CC50,HCT-15,> 100 µM
same,GI50,HT-29,3.28 µM
same,TGI,HT-29,18.7 µM
same,CC50,HT-29,> 100 µM
same,GI50,U-251,3.17 µM
same,TGI,U-251,13.5 µM
same,CC50,U-251,> 100 µM
same,GI50,Malme-3M [8],3.76 µM
same,TGI,Malme-3M [8],96.4 µM
same,CC50,Malme-3M [8],> 100 µM
same,GI50,OVCAR-4 [9],3.76 µM
same,TGI,OVCAR-4 [9],> 100 µM
same,CC50,OVCAR-4 [9],> 100 µM
same,GI50,ACHN [10],4.19 µM
same,LC50 (concentration giving 50% net cell kill),ACHN [10],> 100 µM
same,TGI,ACHN [10],> 100 µM
same,growth at 10 µM,HOP-62 [11],32.1%
same,growth at 1 µM,[12],-43%
same,growth at 1 µM,T47D,-7%
same,growth at 10 µM,SF-268,49.3%
same,growth at 10 µM,LOX IMVI [13],6%
same,growth at 10 µM,OVCAR-4 [14],10%
same,growth at 10 µM,SK-OV-3,-36%
COc1cc(C)cc(-c2nn(CC#N)cc2-c2ccnc(-c3ccc(N(C)C)cc3)c2)c1,growth at 0.1 µM,NCI-H522 [1],-39%
same,growth at 0.1 µM,Malme-3M [2],46%
same,growth at 0.1 µM,UACC-257,28%
same,growth at 0.1 µM,MDA-MB-231,52%
same,growth at 1 µM,HOP-62 [3],5%
same,growth at 10 µM,ACHN [4],16%
same,growth at 0.001 µM,K562,66%
same,growth at 1 µM,SF-295,-7%
same,growth at 1 µM,LOX IMVI [5],5%
same,growth at 1 µM,SK-MEL-2,23%
same,growth at 0.01 µM,COLO 205,116%
same,growth at 0.01 µM,SK-MEL-28,102%
same,growth at 0.001 µM,SN12C,100%
same,GI50,[6],1.36 µM
same,TGI,[6],10.7 µM
same,CC50,[6],> 100 µM
same,GI50,NCI-H522 [7],0.196 µM
same,TGI,NCI-H522 [7],0.492 µM
same,CC50,NCI-H522 [7],3.24 µM
same,GI50,HCT-15,0.35 µM
same,TGI,HCT-15,8.79 µM
same,CC50,HCT-15,> 100 µM
same,GI50,HT-29,0.481 µM
same,TGI,HT-29,2.88 µM
same,CC50,HT-29,37.2 µM
same,GI50,U-251,0.415 µM
same,TGI,U-251,5.86 µM
same,CC50,U-251,> 100 µM
same,TGI,Malme-3M [8],> 100 µM
same,CC50,Malme-3M [8],> 100 µM
same,GI50,OVCAR-4 [9],0.549 µM
same,TGI,OVCAR-4 [9],> 100 µM
same,CC50,OVCAR-4 [9],> 100 µM
same,GI50,ACHN [10],0.499 µM
same,LC50 (concentration giving 50% net cell kill),ACHN [10],> 100 µM
same,TGI,ACHN [10],12.4 µM
same,growth at 10 µM,HOP-62 [11],18.9%
same,growth at 1 µM,[12],-13%
same,growth at 1 µM,T47D,10%
same,growth at 10 µM,SF-268,24.5%
same,growth at 10 µM,LOX IMVI [13],-23%
same,growth at 10 µM,OVCAR-4 [14],15%
same,growth at 10 µM,SK-OV-3,-40%
